{"source": "paper PMC9165018", "about": "(Journal of medicinal chemistry, 2022)", "key": {"[1]": {"assay": "Microsomal stability test, human liver microsome", "assay_type": "in vitro ADME", "conditions": "human liver microsomes", "procedure,_shortened": "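Human liver microsomes (10 µL at 20 mg/mL) were combined with 330 µL 0.1 M phosphate buffer (3.3 mM MgCl2) and 40 µL of 10 µM test compound, with NADPH in the same buffer. Verapamil was the positive control.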"}, "[2]": {"assay": "Microsomal stability test, mouse liver microsome", "assay_type": "in vitro ADME", "conditions": "MLM and HLM t1/2, vs compound 1"}, "MIA PaCa-2 cells [3]": {"test_system": "MIA PaCa-2 cells", "assay": "3-day MTT assay in glucose- or galactose-containing medium", "assay_type": "cell-based", "procedure,_shortened": "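MIA PaCa-2 cells were treated with test compound for 3 days in glucose-containing medium. MTT (3 mg/mL solution) was added for 4 h at 37 °C. Supernatant was removed, formazan was dissolved in DMSO, and absorbance was read at 570 nm. IC50 came from nonlinear regression of log concentration–response curves. Experiments were run at least three times.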"}, "MIA PaCa-2 cells [4]": {"test_system": "MIA PaCa-2 cells", "assay": "7-day MTT growth inhibition assay, MIA PaCa-2", "assay_type": "cell-based", "conditions": "for IC50: Homo sapiens, MIA PaCa-2, 168 h; for activity (cytotoxicity in pancreatic cancer cells): 7-day MTT assay", "procedure,_shortened": "(§1)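 Cells were seeded in glucose-containing medium (MIA PaCa-2 200 cells/well; BxPC-3 300 cells/well), incubated overnight at 37 °C, 5% CO2, then exposed to test compound or DMSO for 7 days. MTT (3 mg/mL solution) was added for 4 h, formazan dissolved in DMSO, and A570 read. Inhibition = [1 − (At−Ab)/(Ac−Ab)] × 100. IC50 came from nonlinear regression; at least three independent runs.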"}, "OXPHOS Complex I": {"test_system": "OXPHOS Complex I", "assay": "NAD+/NADH ratio", "assay_type": "cell-based", "conditions": "MIA PaCa-2 cells, NAD/NADH-Glo Assay, 2 days treatment", "procedure,_shortened": "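MIA PaCa-2 cells (5 × 10^3/well) were treated the next day for 48 h with test compound in RPMI 1640 + 10% FBS. Cells were PBS-washed and lysed in bicarbonate base buffer with 1% DTAB. For NAD+, lysate was acid-treated (0.4 N HCl); for NADH, lysate was heated directly; both at 60 °C for 15 min, then neutralised with Trizma. After 30 min with Glo detection reagent, luminescence was read. IC50 of the NAD+/NADH ratio came from nonlinear regression.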"}, "[5]": {"assay": "Pharmacokinetics in CD-1 mice", "assay_type": "in vivo", "conditions": "plasma", "procedure,_shortened": "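CD-1 mice received test compound at 2 mg/kg i.v. or 10 mg/kg p.o., and plasma concentration–time profiles were measured. Parameters came from non-compartmental analysis: AUC(0-tldc) to last detectable concentration and AUC(0-inf) extrapolated to infinity. Terminal half-life used ≥3 terminal-phase points. Bioavailability = (AUCpo × Dose_iv)/(AUCiv × Dose_po) × 100%.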"}, "BxPC-3 cells": {"test_system": "BxPC-3 cells", "assay": "7-day MTT growth inhibition assay, BxPC-3", "assay_type": "cell-based", "conditions": "Homo sapiens, BXPC-3, 168 h, read-out: IC50 in BxPC-3 cells", "procedure,_shortened": "as §1"}, "Pan02 cells": {"test_system": "Pan02 cells", "assay": "Pan02 syngeneic pancreatic cancer model efficacy study", "assay_type": "in vivo", "conditions": "for tumor growth inhibition: Pan02 syngeneic model", "procedure,_shortened": "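Female C57BL/6 mice, 6-10 weeks old, received 5×10^6 Pan02 cells s.c. in the right flank and were randomized (n = 5/group) at ~100 mm3. Dosing was daily for 28 days in 10% DMSO/50% PG/40% saline, or 10% DMSO/60% PG/30% saline for the 15 mg/kg dose. Tumours were measured by caliper twice weekly, V = (length × width²)/2. Body weight was recorded before dosing, then twice weekly.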"}, "[6]": {"conditions": "read-out: IC50 in MIA PaCa-2 cells"}}, "note": "Several values for one entry are separate records, joined by “and”; a condition that tells them apart may be missing. Equal entries are not always repeated. Entries after “also recorded” stand apart in the source; their conditions may differ. Where two headings read alike, the source gives them in different places.", "data": [{"molecule": "CCOC(=O)[C@@H]1CCCN(S(=O)(=O)c2ccc(S(=O)(=O)N(CC)CC)cc2)C1", "note": "[Compound 1]", "values": [{"measurement": "HLM t1/2 (human liver microsome half life)", "setting": "[1]", "result": 36, "unit": "s"}]}, {"molecule": "CCN(CC)S(=O)(=O)c1ccc(S(=O)(=O)N2CCC[C@@H](C(=O)NC3COC3)C2)cc1", "note": "[Compound 2]", "values": [{"measurement": "improvement of microsomal stability over compound 1", "setting": "[2]", "result": "more than 30 fold"}]}, {"molecule": "CCN(CC)S(=O)(=O)c1ccc(S(=O)(=O)N2CCC[C@@H](C(=O)N3CCC(OC)CC3)C2)cc1", "note": "[Compound 12, (R)-N,N-Diethyl-4-((3-(4-methoxypiperidine-1-carbonyl)piperidin-1-yl)sulfonyl)benzenesulfonamide]", "values": [{"measurement": "activity in glucose-containing medium", "setting": "MIA PaCa-2 cells [3]", "result": "inactive"}, {"measurement": "improvement in MIA PaCa-2 cell growth inhibition", "setting": "MIA PaCa-2 cells [4]; vs compound 11", "result": 2, "unit": "fold"}]}, {"molecule": "CCN(CC)S(=O)(=O)c1ccc(S(=O)(=O)N2CCC[C@@H](C(=O)N3CCC(F)(F)CC3)C2)cc1", "note": "[Compound 16, (R)-4-((3-(4,4-Difluoropiperidine-1-carbonyl)piperidin-1-yl)sulfonyl)-N,N-diethylbenzenesulfonamide]", "values": [{"measurement": "NAD+/NADH ratio (IC50, nM) Glucose medium", "setting": "OXPHOS Complex I", "result": "23 ± 18.1", "unit": "nM"}]}, {"molecule": "CN(C)S(=O)(=O)c1ccc(S(=O)(=O)N2CCC[C@@H](C(=O)N3CCC(F)(F)CC3)C2)cc1", "note": "[Compound 20, (R)-4-((3-(4,4-Difluoropiperidine-1-carbonyl)piperidin-1-yl)sulfonyl)-N,N-dimethylbenzenesulfonamide]", "values": [{"measurement": "NAD+/NADH ratio (IC50, nM) Glucose medium", "setting": "OXPHOS Complex I", "result": "34 ± 15", "unit": "nM"}, {"measurement": "IC50", "setting": "MIA PaCa-2 cells [4]; read-out: MIA PaCa-2 IC50", "result": "0.118 ± 0.044", "unit": "µM"}]}, {"molecule": "O=C([C@@H]1CCCN(S(=O)(=O)c2ccc(S(=O)(=O)N3CC[C@@H](O)C3)cc2)C1)N1CCC(F)(F)CC1", "note": "[Compound 21, (4,4-Difluoropiperidin-1-yl)((R)-1-((4-(((R)-3-hydroxypyrrolidin-1-yl)sulfonyl)phenyl)sulfonyl)piperidin-3-yl)methanone]", "values": [{"measurement": "NAD+/NADH ratio (IC50, nM) Glucose medium", "setting": "OXPHOS Complex I", "result": "67.5 ± 18.8", "unit": "nM"}]}, {"molecule": "CC(C)S(=O)(=O)c1ccc(S(=O)(=O)N2CCC[C@@H](C(=O)N3CCC(F)(F)CC3)C2)cc1", "note": "[Compound 23, (R)-(4,4-Difluoropiperidin-1-yl)(1-((4-(isopropylsulfonyl)phenyl)sulfonyl)piperidin-3-yl)methanone]", "values": [{"measurement": "NAD+/NADH ratio (IC50, nM) Glucose medium", "setting": "OXPHOS Complex I", "result": "3.6 nM and 3.6 ± 3.2 nM"}, {"measurement": "AUC(0-inf)", "setting": "[5]; IV 2 mg/kg", "result": "657.0 nM:h"}, {"measurement": "AUC(0-tldc)", "setting": "[5]; IV 2 mg/kg", "result": "650.0 nM:h"}, {"measurement": "AUC(0-inf)", "setting": "[5]; PO 10 mg/kg", "result": "417.1 nM:h"}, {"measurement": "AUC(0-tldc)", "setting": "[5]; PO 10 mg/kg", "result": "368.1 nM:h"}, {"measurement": "IC50", "setting": "BxPC-3 cells", "result": "< 0.1", "unit": "µM"}, {"measurement": "tolerability", "setting": "Pan02 cells; Pan02 model, once daily for 28 days, 20 7.5 mg/kg i.p., 21 15 mg/kg i.p., 27 2.5 mg/kg i.p., 23 10 mg/kg p.o.", "result": "well tolerated"}, {"measurement": "tumor growth inhibition", "setting": "Pan02 cells; 10 mg/kg p.o. once daily for 28 days, 10 mg/kg", "result": "significant tumor growth inhibition; also recorded: significant tumor growth delay"}, {"measurement": "IC50", "setting": "MIA PaCa-2 cells [4]; [6]", "result": "~0.01", "unit": "µM"}]}, {"molecule": "CCC(CC)S(=O)(=O)c1ccc(S(=O)(=O)N2CCC[C@@H](C(=O)N3CCC(F)(F)CC3)C2)cc1", "note": "[Compound 25, (R)-(4,4-Difluoropiperidin-1-yl)(1-((4-(pentan-3-ylsulfonyl)phenyl)sulfonyl)piperidin-3-yl)methanone]", "values": [{"measurement": "IC50", "setting": "BxPC-3 cells", "result": "< 0.1", "unit": "µM"}, {"measurement": "IC50", "setting": "MIA PaCa-2 cells [4]; [6]", "result": "~0.01", "unit": "µM"}]}, {"molecule": "O=C([C@@H]1CCCN(S(=O)(=O)c2ccc(S(=O)(=O)C3CCC3)cc2)C1)N1CCC(F)(F)CC1", "note": "[Compound 27, (R)-(1-((4-(Cyclobutylsulfonyl)phenyl)sulfonyl)piperidin-3-yl)(4,4-difluoropiperidin-1-yl)methanone]", "values": [{"measurement": "NAD+/NADH ratio (IC50, nM) Glucose medium", "setting": "OXPHOS Complex I", "result": "3.2 ± 1.3", "unit": "nM"}, {"measurement": "IC50", "setting": "BxPC-3 cells", "result": "< 0.1", "unit": "µM"}, {"measurement": "tumor growth inhibition", "setting": "Pan02 cells; 2.5 mg/kg i.p. once daily for 28 days", "result": "significant tumor growth inhibition"}, {"measurement": "IC50", "setting": "MIA PaCa-2 cells [4]; [6]", "result": "~0.01", "unit": "µM"}]}, {"molecule": "CP(C)(=O)c1ccc(S(=O)(=O)N2CCC[C@@H](C(=O)N3CCC(F)(F)CC3)C2)cc1", "note": "[Compound 30, (R)-(4,4-Difluoropiperidin-1-yl)(1-((4-(dimethylphosphoryl)phenyl)sulfonyl)piperidin-3-yl)methanone]", "values": [{"measurement": "activity (cytotoxicity in pancreatic cancer cells)", "setting": "MIA PaCa-2 cells [4]", "result": "complete loss of activity"}]}, {"molecule": "CCP(=O)(CC)c1ccc(S(=O)(=O)N2CCC[C@@H](C(=O)N3CCC(F)(F)CC3)C2)cc1", "note": "[Compound 31, (R)-(1-((4-(diethylphosphoryl)phenyl)sulfonyl)piperidin-3-yl)(4,4-difluoropiperidin-1-yl)methanone]", "values": [{"measurement": "activity (cytotoxicity in pancreatic cancer cells)", "setting": "MIA PaCa-2 cells [4]", "result": "complete loss of activity"}]}]}
